Assay results from ChEMBL document CHEMBL1153229, “The first synthetic agonists of FFA2: Discovery and SAR of phenylacetamides as allosteric modulators” (Bioorg Med Chem Lett, 2010).
Activity calls are given as the source filed them. The calls are words filed in the database; no cut-off is given here.

Key:
[1] = target: C-C chemokine receptor type 2 (Homo sapiens) (UniProt P41597); experiment: Agonist activity at CCR2 up to 30 uM; format: functional
[2] = target: T1, Free fatty acid receptor 2 (Mus musculus) (UniProt Q8VCK6); experiment: Agonist activity at mouse FFA2 receptor expressed in CHO cells assessed as inhibition of forskolin-induced cAMP production; format: functional, cell-based
T1 sequence (whole entry): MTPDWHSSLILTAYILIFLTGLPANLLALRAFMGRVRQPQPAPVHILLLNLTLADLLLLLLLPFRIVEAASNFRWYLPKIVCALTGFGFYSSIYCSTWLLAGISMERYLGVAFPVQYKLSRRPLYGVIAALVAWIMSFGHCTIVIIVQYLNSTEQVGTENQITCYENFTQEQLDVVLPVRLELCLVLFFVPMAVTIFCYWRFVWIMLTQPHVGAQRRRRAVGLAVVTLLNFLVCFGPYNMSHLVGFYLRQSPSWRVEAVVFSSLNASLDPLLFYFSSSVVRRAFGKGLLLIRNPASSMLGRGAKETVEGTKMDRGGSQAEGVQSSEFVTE
Outline: (§1)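 Suspended cells, 10,000 per well, in Hank's balanced salt solution with 25 mM HEPES and 0.01% (w/v) BSA. Stimulated with forskolin (5 μM final) plus serially diluted test ligands, room temperature for 30 min. Antibody and lysis reagents then added, followed by overnight dark incubation with detection solution. Luminescence read (RLU). Efficacy expressed relative to acetate. Means of four experiments.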

[3] = target: T2, C-C chemokine receptor type 7 (Homo sapiens) (UniProt P32248); experiment: Agonist activity at CCR7 up to 30 uM; format: functional
T2 sequence (whole entry): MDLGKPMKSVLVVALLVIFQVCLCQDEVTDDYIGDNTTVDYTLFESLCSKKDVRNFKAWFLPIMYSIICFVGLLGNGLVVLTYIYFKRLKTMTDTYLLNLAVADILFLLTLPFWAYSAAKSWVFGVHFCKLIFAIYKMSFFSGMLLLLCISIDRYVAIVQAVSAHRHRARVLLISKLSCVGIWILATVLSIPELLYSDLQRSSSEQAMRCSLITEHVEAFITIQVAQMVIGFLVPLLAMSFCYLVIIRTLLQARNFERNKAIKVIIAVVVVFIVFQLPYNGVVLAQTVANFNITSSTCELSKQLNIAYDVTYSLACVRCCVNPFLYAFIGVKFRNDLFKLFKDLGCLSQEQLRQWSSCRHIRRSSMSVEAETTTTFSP

[4] = target: T3, Free fatty acid receptor 2 (Homo sapiens, UniProt O15552); experiment: Agonist activity at human FFA2 receptor expressed in CHO cells assessed as inhibition of forskolin-induced cAMP production; format: functional, cell-based; outline: as §1
T3 sequence (O15552 whole entry): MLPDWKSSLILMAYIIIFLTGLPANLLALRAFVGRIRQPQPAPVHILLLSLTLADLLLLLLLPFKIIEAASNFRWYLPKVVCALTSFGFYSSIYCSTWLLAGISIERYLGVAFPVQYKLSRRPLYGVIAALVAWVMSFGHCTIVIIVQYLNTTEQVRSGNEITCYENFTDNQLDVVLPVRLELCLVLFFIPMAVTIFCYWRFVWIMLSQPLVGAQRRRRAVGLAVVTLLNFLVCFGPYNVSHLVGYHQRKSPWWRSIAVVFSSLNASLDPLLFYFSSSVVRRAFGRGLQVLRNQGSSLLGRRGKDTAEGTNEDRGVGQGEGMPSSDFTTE

[5] = target: C-X-C chemokine receptor type 4 (Homo sapiens) (UniProt P61073); experiment: Agonist activity at CXCR4 up to 30 uM; format: functional
[6] = tested on: Mus musculus; experiment: Reduction in plasma free fatty acid level in overnight fasted FFA2 knockout C57BL/6 mouse at 3 mg/kg, ip after 15 mins; format: functional, organism-based; parameters: dose 3 mg/kg
Outline: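 Male-unspecified C57BL6 mice, wild type or FFA2 knockout, fasted overnight. Given compound or vehicle (10% dimethyl acetamide, 10% ethanol, 30% propylene glycol, 50% saline) ip at 10 ml/kg. Tail blood sampled before and 15 minutes after injection. Plasma FFA measured by enzymatic kit. Ten animals per group; t test.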

Chain of C-X-C chemokine receptor type 4 (Homo sapiens) (P61073 whole entry): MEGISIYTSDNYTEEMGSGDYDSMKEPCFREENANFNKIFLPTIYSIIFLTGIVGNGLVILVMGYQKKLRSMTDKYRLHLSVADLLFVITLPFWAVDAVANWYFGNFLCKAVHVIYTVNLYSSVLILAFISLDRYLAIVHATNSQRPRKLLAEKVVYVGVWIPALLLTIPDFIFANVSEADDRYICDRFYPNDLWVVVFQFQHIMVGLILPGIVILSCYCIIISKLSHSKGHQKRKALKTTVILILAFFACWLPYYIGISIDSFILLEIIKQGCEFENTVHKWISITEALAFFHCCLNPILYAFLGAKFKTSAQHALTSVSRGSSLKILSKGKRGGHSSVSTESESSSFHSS
Chain of C-C chemokine receptor type 2 (Homo sapiens) (P41597 whole entry, looked up): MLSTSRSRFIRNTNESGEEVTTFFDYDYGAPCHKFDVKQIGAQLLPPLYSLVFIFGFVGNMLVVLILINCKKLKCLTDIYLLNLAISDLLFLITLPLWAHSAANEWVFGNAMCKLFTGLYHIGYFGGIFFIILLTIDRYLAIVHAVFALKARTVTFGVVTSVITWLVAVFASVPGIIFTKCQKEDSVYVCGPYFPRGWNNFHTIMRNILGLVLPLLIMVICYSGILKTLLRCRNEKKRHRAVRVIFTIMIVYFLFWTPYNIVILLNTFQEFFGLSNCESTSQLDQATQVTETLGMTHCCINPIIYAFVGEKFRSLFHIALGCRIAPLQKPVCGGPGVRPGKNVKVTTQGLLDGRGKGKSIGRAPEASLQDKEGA

With `CC(C)[C@H](C(=O)Nc1ncc(F)s1)c1ccc(Cl)cc1` the Activity [1] was “inactive”, the Activity [2] was 0.7 µM and the Activity [3] was “inactive”. The IC50 [4] was 500 nM, the Activity [5] was “inactive” and the Activity [6] was “inactive”.
